Test [1] is filed under the species Homo sapiens. Briefly: Selectivity for human A2B receptor over human A1 receptor.
The next test concerns the target Adenosine receptor A2a (Homo sapiens, UniProt P29274). Briefly: Displacement of [3H]ZM241385 from human A2A receptor expressed in HEK293 cell membranes. In outline: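 A2A affinity by competition with 3H-ZM241385 (2 nM) for binding sites in membranes from HEK-A2A cells.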
The next test has as its target T1, Adenosine receptor A1 (Homo sapiens, UniProt P30542).
T1 sequence (P30542 whole entry): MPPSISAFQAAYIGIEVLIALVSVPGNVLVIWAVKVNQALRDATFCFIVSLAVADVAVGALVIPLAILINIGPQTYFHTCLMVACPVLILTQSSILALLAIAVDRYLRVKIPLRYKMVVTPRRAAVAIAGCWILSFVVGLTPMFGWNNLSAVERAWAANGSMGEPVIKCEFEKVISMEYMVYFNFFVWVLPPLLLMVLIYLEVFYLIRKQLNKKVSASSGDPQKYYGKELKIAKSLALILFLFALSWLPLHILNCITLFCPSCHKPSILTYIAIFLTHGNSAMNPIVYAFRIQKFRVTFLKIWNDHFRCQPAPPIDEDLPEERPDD
Briefly: Displacement of [3H]-CPX from human A1 receptor expressed in CHO cell membranes. In outline: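 Competitive binding on membranes prepared from A1-expressing CHO cells, radioligand 3H-CPX at 0.5 nM.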
(In general: Displacement assays read how much labelled ligand stays bound in the presence of the test substance.)

The species entered for test [2] is Homo sapiens. Description: Selectivity for human A2B receptor over human A3 receptor.
A further test concerns the target T2, Adenosine receptor A2b (Homo sapiens, UniProt P29275).
T2 sequence (P29275 whole entry): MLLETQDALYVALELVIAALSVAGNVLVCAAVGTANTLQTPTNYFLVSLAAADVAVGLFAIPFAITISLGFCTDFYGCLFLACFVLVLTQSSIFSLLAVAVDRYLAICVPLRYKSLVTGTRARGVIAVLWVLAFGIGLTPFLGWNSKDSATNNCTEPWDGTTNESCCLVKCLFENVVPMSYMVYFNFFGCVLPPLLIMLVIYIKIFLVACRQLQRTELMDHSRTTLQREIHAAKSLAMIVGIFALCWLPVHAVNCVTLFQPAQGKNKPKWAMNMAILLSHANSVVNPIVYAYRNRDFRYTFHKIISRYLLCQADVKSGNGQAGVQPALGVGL
Briefly: Displacement of [3H]-ZM241385 from human A2B receptor expressed in HEK293 cell membranes. The gist of the method: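 Membranes from HEK cells expressing A2B; binding sites labeled with 3H-ZM241385 at 14 nM and displaced competitively.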

The species named for test [3] is Homo sapiens. Briefly: Selectivity for human A2B receptor over human A2A receptor.
Another test deals with T3, Adenosine receptor A3 (Homo sapiens, UniProt P0DMS8).
T3 sequence (P0DMS8 whole entry): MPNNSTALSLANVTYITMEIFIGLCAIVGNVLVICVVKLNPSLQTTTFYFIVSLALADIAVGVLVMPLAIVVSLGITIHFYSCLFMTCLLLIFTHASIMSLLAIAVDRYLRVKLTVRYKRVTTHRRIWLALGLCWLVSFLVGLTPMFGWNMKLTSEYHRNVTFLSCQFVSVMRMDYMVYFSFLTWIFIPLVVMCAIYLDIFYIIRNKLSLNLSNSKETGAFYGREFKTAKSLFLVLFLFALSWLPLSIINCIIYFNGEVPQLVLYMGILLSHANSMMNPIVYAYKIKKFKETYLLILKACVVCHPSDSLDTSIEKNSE
Briefly: Displacement of [125I]-AB-MECA from human A3 receptor expressed in CHO cells. The class given is cell-based. In outline: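 A3 binding: competition for sites labeled by 125I-AB-MECA using CHO cells expressing the A3 receptor.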

A value given as a limit tells only on which side of the number the result lay.

Usually Ki stands for a dissociation constant, usually derived from enzyme kinetics or from competition with a known ligand. A higher Ki goes with lower affinity.

Chain of Adenosine receptor A2a (P29274 whole entry): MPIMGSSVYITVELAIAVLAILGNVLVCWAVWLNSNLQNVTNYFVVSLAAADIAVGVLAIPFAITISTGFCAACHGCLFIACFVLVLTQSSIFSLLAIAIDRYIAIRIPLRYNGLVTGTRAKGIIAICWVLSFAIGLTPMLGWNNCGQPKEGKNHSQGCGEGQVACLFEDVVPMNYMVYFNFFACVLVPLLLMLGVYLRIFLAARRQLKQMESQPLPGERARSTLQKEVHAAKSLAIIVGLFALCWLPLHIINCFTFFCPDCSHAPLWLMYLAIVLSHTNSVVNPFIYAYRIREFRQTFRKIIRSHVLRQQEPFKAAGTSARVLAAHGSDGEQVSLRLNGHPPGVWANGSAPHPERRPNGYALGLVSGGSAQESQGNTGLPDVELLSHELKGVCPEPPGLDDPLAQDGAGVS

In the case of `CCCCn1c(=O)[nH]c2nc(-c3cnn(Cc4cccc(F)c4)c3)[nH]c2c1=O`, the Ratio Ki in the test filed under Homo sapiens [1] is 230; in the test listed under Homo sapiens [2], 15; in the test listed under Homo sapiens [3] it was over 280. The Ki was over 5000 nM at Adenosine receptor A2a, 4200 nM at Adenosine receptor A1, 18 nM on Adenosine receptor A2b and 270 nM at Adenosine receptor A3.

Regarding `CCn1c(=O)[nH]c2nc(-c3cnn(Cc4cccc(C(F)(F)F)c4)c3)[nH]c2c1=O`, the figures for the Ratio Ki in the test listed under Homo sapiens [1], in the test filed under Homo sapiens [2] and in the test filed under Homo sapiens [3] were over 1000, over 1500 and over 830, respectively. Besides, the Ki on Adenosine receptor A2a was over 5000 nM; on Adenosine receptor A1 it was over 6000 nM; on Adenosine receptor A2b, 6 nM; on Adenosine receptor A3, over 9000 nM.

For `CCCn1c(=O)[nH]c2nc(-c3cnn(Cc4cc(-c5ccccc5)on4)c3)[nH]c2c1=O`, the values for the Ratio Ki in the test listed under Homo sapiens [1], in the test filed under Homo sapiens [2] and in the test filed under Homo sapiens [3] were over 270, over 400 and over 230, respectively. Moreover, the Ki was over 5000 nM at Adenosine receptor A2a, over 6000 nM at Adenosine receptor A1, 22 nM at Adenosine receptor A2b and over 9000 nM on Adenosine receptor A3.

For `CCn1c(=O)[nH]c2nc(-c3cnn(Cc4ccccc4)c3)[nH]c2c1=O`, the Ratio Ki came out at 150 in the test filed under Homo sapiens [1], 40 in the test listed under Homo sapiens [2] and 100 in the test filed under Homo sapiens [3]. For the same molecule, the inhibitory constant (Ki) at Adenosine receptor A2a came out at 3800 nM; at Adenosine receptor A1, 5600 nM; at Adenosine receptor A2b, 37 nM; on Adenosine receptor A3 it was 1500 nM.

As for `CC(C)Cn1c(=O)[nH]c2nc(-c3cnn(Cc4noc(-c5ccc(C(F)(F)F)cc5)n4)c3)[nH]c2c1=O`, the Ratio Ki in the test filed under Homo sapiens [1] was over 400; in the test listed under Homo sapiens [2], over 650; in the test filed under Homo sapiens [3] it was over 350. Also, the Ki on Adenosine receptor A2a is over 5000 nM; on Adenosine receptor A1 it was over 6000 nM; at Adenosine receptor A2b, 14 nM; at Adenosine receptor A3, over 9000 nM.

With `CC(C)Cn1c(=O)[nH]c2nc(-c3cnn(Cc4ccccc4)c3)[nH]c2c1=O`, the Ratio Ki in the test filed under Homo sapiens [1] was over 460; in the test listed under Homo sapiens [2] it was 90; in the test listed under Homo sapiens [3], over 380. Moreover, the Ki on Adenosine receptor A2a was over 5000 nM; at Adenosine receptor A1, over 6000 nM; on Adenosine receptor A2b, 13 nM; at Adenosine receptor A3, 1100 nM.

Turning to `CCCn1c(=O)[nH]c2nc(-c3cnn(Cc4noc(-c5ccc(C(F)(F)F)cc5)n4)c3)[nH]c2c1=O`, the values for the Ratio Ki in the test filed under Homo sapiens [1], in the test listed under Homo sapiens [2] and in the test listed under Homo sapiens [3] were 90, over 600 and over 300, respectively. Further, the Ki at Adenosine receptor A2a is over 5000 nM; on Adenosine receptor A1, 1400 nM; at Adenosine receptor A2b it was 15 nM; at Adenosine receptor A3, over 9000 nM.

On to `CCCn1c(=O)[nH]c2nc(-c3cnn(Cc4cccc(F)c4)c3)[nH]c2c1=O`, for which the Ratio Ki in the test listed under Homo sapiens [1] amounted to 160; in the test filed under Homo sapiens [2], 15; in the test listed under Homo sapiens [3] it was 160. Besides, the inhibition constant (Ki) at Adenosine receptor A2a is 1730 nM; at Adenosine receptor A1 it was 1800 nM; on Adenosine receptor A2b, 11 nM; on Adenosine receptor A3 it was 160 nM.

For `CCCCn1c(=O)[nH]c2nc(-c3cnn(Cc4cccc(C(F)(F)F)c4)c3)[nH]c2c1=O`, the Ratio Ki was over 200 in the test listed under Homo sapiens [1], over 300 in the test filed under Homo sapiens [2] and over 170 in the test listed under Homo sapiens [3]. Moreover, the Ki is over 5000 nM at Adenosine receptor A2a, over 6000 nM at Adenosine receptor A1, 30 nM at Adenosine receptor A2b and over 9000 nM at Adenosine receptor A3.

The record behind these values is ChEMBL document CHEMBL1141482, “Selective, high affinity A(2B) adenosine receptor antagonists: N-1 monosubstituted 8-(pyrazol-4-yl)xanthines” (Bioorg Med Chem Lett, 2008).
